The values below come from ChEMBL document CHEMBL4359877, “Identification of benzothiazinones containing an oxime functional moiety as new anti-tuberculosis agents” (Eur J Med Chem, 2019).

Series [1] has as its system Mycobacterium tuberculosis. Briefly: Antimycobacterial activity against Mycobacterium tuberculosis H37Rv ATCC 27294 assessed as reduction in bacterial cell growth incubated for 7 days by microplate alamar blue assay. In kind it is functional. The conditions noted are these: H37Rv ATCC 27294, 168 h. An outline of the steps: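 MABA: H37Rv or clinical MDR isolates (resistant to INH and RFP, Beijing Chest Hospital patients) grown to late log phase in 7H9 with glycerol, Tween 80 and ADC, washed, filtered and frozen. Two-fold compound dilutions with 2 × 10⁵ CFU per well, 37 °C; Alamar blue plus Tween 80 added on day 7, fluorescence (ex 530/em 590) read after 16–24 h. MIC = lowest concentration giving ≥90% fluorescence reduction versus mean of bacterium-only controls; RIF and INH as positive controls.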
(In general: Resazurin is reduced to fluorescent resorufin, in cell work by metabolically active cells.)

The nature of series [2]: Cytotoxicity against African green monkey Vero cells assessed as reduction in cell viability. In kind it is cell-based. The following applies: chlorocebus sabaeus.
Series [3] can be described thus: Half life in ICR mouse at 25 mg/kg, po measured upto 24 hrs by HPLC analysis. In kind it is ADME, organism-based. The conditions noted are these: in vivo. In outline: (§1)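 Female SPF ICR mice, 18–22 g, fasted overnight, 3 per group; single oral dose 25 mg/kg as suspension in 0.5% CMC. Jugular vein blood drawn at 0.25, 0.5, 1, 2, 4, 6, 8 and 24 h; serum deproteinised with acetonitrile, dried, redissolved and quantified by HPLC. AUC, t1/2, Cmax and Tmax taken directly from concentration–time data.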

Series [4] can be described thus: Tmax in ICR mouse at 25 mg/kg, po measured upto 24 hrs by HPLC analysis. In kind it is ADME, organism-based. The conditions noted are these: in vivo. In outline: as §1
Series [5] in a line: Cmax in ICR mouse at 25 mg/kg, po measured upto 24 hrs by HPLC analysis. The class given is ADME, organism-based. The arrangement: dose 25 mg/kg, route oral. The conditions noted are these: in vivo. In outline: as §1
Series [6] in a line: AUC (0 to infinity) in ICR mouse at 25 mg/kg, po measured upto 24 hrs by HPLC analysis. In kind it is ADME, organism-based. The arrangement: dose 25 mg/kg, time infinity, route oral. The conditions noted are these: in vivo. In outline:
as §1

Series [7] in a line: MRT in ICR mouse at 25 mg/kg, po measured upto 24 hrs by HPLC analysis. In kind it is ADME, organism-based. The following applies: in vivo. In outline: as §1
In series [8] the test system is Mycobacterium tuberculosis. The series is described as follows: Antituberculosis activity against Mycobacterium tuberculosis H37Rv infected in BALB/C mouse assessed as colony forming unit in lungs at 25 mg/kg, po administered once daily via gavage for 5 days per week for 3 weeks starting from 10 days post-infection (reference value: 6.44 +/- 0.34). In kind it is functional.

The subject of series [9] is Mycobacterium tuberculosis. The series is described as follows: Antimycobacterial activity against Mycobacterium tuberculosis H37Rv assessed as reduction in bacterial cell growth at 32 ug/ml by Low-oxygen recovery assay. In kind it is functional.
The subject of series [10] is Mycobacterium tuberculosis. The series is described as follows: Antimycobacterial activity against Mycobacterium tuberculosis H37Rv assessed as reduction in bacterial cell growth by Low-oxygen recovery assay. The class given is functional.
The target in the next series is T1, CYP1A2 (Homo sapiens, UniProt P05177).
T1 sequence (P05177 whole entry): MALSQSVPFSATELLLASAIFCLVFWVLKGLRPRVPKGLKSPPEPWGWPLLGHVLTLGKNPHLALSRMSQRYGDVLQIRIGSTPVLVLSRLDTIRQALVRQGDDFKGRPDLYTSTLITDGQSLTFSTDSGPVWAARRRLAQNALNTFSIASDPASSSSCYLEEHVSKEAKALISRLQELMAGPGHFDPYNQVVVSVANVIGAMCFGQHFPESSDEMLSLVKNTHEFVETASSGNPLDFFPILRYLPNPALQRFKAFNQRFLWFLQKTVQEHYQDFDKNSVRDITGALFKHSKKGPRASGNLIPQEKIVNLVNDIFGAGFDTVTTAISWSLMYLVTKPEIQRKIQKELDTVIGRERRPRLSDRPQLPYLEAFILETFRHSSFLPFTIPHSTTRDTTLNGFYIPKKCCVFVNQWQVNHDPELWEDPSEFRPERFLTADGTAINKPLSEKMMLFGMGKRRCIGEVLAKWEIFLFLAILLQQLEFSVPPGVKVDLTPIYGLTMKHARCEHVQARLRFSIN
The series is described as follows: Inhibition of CYP1A2 (unknown origin). The class given is ADME.

For the next series, the target named is CYP2D6 (Homo sapiens, UniProt P10635). Briefly: Inhibition of CYP2D6 (unknown origin). In kind it is ADME.
Another series has as its target CYP3A4 (Homo sapiens, UniProt P08684). Briefly: Inhibition of CYP3A4 (unknown origin). The class given is ADME.
Another series concerns the target CYP2C9 (Homo sapiens, UniProt P11712). Briefly: Inhibition of CYP2C9 (unknown origin). In kind it is ADME.
The target in a further series is Cytochrome P450 2C19 (Homo sapiens, UniProt P33261). Briefly: Inhibition of CYP2C19 (unknown origin). In kind it is ADME.
Series [11] deals with Voltage-gated inwardly rectifying potassium channel KCNH2 (Homo sapiens, UniProt Q12809). The series is described as follows: Inhibition of human ERG transfected in HEK293 cells by whole-cell patch clamp method. The class given is cell-based. The conditions noted are these: hek293.
The nature of series [12]: Mutagenicity in Salmonella typhimurium TA100 in absence of S9 fraction by mini-Ames test. The following applies: salmonella enterica subsp. enterica serovar typhimurium. In kind it is toxicity. In general terms: In the Ames test, an excess of revertant colonies over the control signals mutagenicity.
Series [13] is described as follows: Mutagenicity in Salmonella typhimurium TA102 in absence of S9 fraction by mini-Ames test. The conditions noted are these: salmonella enterica subsp. enterica serovar typhimurium. In kind it is toxicity.
Series [14] in a line: Mutagenicity in Salmonella typhimurium TA100 in presence of S9 fraction by mini-Ames test. The conditions noted are these: salmonella enterica subsp. enterica serovar typhimurium. The class given is toxicity, subcellular.
Series [15] is described as follows: Mutagenicity in Salmonella typhimurium TA102 in presence of S9 fraction by mini-Ames test. The class given is toxicity, subcellular. The following applies: salmonella enterica subsp. enterica serovar typhimurium.
Series [16] in a line: Acute toxicity in Sprague-Dawley rat assessed as death at 2 g/kg, po measured continuously for first 4 hrs followed by every 1 hr for next 24 hrs and subsequent 8 hrs interval for 7 days. The following applies: in vivo, 2000 mg/kg. In kind it is organism-based. In outline:
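SD rats, 180–220 g, randomised, ten per group, food withheld overnight. Single oral dose of 2 g/kg suspended in 5% CMC; controls given vehicle only. Watched continuously for 4 h, hourly for the next 24 h, then every 8 h through day 7 for deaths or changes. Read-out is survivors/total at 7 days.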

Series [17] deals with Mycobacterium tuberculosis. The series is described as follows: Antituberculosis activity against Mycobacterium tuberculosis H37Rv infected in BALB/C mouse assessed as reduction in log10CFU in lungs at 25 mg/kg, po administered once daily for 5 days per week for a total of 3 weeks started on day 10 post-infection. The class given is functional.

Sequence of CYP3A4 (P08684 whole entry): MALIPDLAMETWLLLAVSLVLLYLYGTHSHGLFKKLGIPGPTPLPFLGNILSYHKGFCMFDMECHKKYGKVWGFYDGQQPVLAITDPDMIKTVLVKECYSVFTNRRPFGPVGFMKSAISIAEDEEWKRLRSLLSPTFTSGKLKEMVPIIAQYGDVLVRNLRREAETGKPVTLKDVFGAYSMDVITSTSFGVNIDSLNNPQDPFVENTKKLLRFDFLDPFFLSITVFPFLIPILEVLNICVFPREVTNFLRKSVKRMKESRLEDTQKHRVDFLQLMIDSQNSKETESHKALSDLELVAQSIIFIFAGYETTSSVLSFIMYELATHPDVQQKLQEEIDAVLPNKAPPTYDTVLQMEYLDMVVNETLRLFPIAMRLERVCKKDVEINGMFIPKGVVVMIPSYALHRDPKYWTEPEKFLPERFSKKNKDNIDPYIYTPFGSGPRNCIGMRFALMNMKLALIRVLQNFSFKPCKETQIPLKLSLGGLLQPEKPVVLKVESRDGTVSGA
Sequence of CYP2C9 (P11712 whole entry): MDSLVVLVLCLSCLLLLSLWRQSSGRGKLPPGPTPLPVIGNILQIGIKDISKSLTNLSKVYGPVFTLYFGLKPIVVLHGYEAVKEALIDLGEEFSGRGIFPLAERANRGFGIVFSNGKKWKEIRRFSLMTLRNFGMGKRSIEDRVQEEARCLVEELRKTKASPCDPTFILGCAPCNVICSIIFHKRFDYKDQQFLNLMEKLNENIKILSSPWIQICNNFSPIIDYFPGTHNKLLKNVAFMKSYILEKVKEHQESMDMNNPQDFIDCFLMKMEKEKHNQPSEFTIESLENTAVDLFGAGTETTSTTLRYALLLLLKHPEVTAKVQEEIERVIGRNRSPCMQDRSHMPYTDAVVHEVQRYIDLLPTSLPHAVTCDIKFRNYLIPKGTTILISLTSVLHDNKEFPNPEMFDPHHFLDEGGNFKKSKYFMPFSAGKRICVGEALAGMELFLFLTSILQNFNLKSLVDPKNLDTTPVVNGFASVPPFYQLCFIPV
Sequence of CYP2D6 (P10635 whole entry): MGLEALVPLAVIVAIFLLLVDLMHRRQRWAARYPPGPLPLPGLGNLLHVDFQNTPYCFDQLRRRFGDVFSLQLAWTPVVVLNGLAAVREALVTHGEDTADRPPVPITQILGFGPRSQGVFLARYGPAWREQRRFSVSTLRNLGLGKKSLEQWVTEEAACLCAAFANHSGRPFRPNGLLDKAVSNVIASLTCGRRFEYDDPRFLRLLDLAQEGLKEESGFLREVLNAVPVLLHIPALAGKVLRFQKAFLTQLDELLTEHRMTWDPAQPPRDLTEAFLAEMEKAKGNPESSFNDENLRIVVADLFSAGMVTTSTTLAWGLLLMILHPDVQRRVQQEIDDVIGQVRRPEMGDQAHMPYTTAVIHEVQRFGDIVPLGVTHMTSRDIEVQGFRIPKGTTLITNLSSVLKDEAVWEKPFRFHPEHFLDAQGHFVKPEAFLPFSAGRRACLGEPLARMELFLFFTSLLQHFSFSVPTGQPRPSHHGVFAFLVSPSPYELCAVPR
Sequence of Cytochrome P450 2C19 (P33261 whole entry): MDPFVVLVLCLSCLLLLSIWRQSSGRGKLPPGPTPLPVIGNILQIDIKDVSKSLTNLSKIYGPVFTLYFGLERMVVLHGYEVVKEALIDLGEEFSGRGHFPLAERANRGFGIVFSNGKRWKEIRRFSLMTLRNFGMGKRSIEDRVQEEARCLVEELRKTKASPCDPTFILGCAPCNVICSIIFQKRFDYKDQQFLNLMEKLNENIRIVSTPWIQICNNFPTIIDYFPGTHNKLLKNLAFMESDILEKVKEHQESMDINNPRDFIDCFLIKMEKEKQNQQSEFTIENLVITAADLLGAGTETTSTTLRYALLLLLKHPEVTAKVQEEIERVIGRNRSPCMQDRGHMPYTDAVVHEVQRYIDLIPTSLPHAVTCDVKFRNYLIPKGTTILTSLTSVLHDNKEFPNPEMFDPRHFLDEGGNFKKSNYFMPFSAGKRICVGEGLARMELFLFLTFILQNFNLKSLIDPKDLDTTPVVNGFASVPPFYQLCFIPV
Sequence of Voltage-gated inwardly rectifying potassium channel KCNH2 (Q12809 whole entry): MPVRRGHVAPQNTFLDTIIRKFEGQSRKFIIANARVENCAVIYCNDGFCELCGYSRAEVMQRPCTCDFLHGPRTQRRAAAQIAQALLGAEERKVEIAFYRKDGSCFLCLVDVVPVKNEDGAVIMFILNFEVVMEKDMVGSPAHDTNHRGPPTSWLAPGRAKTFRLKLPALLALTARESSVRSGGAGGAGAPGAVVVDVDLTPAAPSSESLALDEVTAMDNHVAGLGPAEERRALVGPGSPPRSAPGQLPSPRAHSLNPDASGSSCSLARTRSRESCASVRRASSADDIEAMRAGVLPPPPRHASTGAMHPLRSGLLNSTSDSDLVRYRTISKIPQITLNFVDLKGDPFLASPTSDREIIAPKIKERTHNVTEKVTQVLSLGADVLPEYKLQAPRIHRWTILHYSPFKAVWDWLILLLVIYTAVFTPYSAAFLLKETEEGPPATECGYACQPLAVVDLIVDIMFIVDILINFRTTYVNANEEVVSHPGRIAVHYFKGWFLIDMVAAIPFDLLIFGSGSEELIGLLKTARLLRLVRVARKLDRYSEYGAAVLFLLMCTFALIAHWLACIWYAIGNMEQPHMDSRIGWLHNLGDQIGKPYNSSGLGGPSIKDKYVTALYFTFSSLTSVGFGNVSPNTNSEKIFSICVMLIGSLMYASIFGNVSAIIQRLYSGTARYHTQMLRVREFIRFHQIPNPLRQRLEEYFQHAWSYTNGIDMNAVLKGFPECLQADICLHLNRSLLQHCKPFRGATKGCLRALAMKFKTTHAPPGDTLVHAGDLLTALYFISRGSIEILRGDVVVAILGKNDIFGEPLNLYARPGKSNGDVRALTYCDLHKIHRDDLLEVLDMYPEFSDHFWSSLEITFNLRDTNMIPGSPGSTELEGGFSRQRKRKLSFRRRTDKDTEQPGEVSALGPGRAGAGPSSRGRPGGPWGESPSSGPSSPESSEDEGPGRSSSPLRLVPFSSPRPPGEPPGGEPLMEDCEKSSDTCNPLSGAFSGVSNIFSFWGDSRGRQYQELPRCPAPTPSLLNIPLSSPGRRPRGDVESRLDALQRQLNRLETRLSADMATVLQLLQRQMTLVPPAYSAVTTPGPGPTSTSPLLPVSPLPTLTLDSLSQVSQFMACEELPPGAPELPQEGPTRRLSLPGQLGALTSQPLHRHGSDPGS

By MIC90 is commonly meant an inhibitory concentration at the 90% level, which refers to growth in some studies and to a panel of isolates in others. As usually defined, the CC50 is the concentration that lowers cell viability or growth by half. One may read the half-life as the time needed for the level to fall by half in the phase considered. As a reminder, the Tmax is the time at which the peak concentration occurs. Broadly, the Cmax is the maximum level reached in the sampled fluid or tissue. The term AUC(0-inf) denotes the area under the concentration-time curve extrapolated to infinity. A word on the MRT: it is a mean duration of stay, worked out from the concentration-time curve. By inhibition is commonly meant the relative decrease from the control value, in per cent. Usually MIC stands for the lowest concentration that inhibits growth of the organism. A word on the IC50: it is the point on the concentration scale where inhibition reaches its midpoint. Take `CCON=C1CCC(CN2CCN(c3nc(=O)c4cc(C(F)(F)F)cc([N+](=O)[O-])c4s3)CC2)CC1` (configuration not stated): the MIC90 in series [1] is below 0.016 µg/mL. In addition, the CC50 in [2] was above 64 µg/mL. This compound also had a half-life in [3] of 2.29 h. Besides, the Tmax in series [4] was found to be 0.25 h. The maximum concentration (Cmax) in series [5] came out at 15200 ng/mL. The compound also had an area under the curve AUC(0-inf) in series [6] of 40600 ng·h/mL. This compound also gave a mean residence time MRT in series [7] of 2.3 h. Further, the Activity in [8] is given as 2 log10CFU; in [12] it was “Non-Toxic”; in series [13] it was “Non-Toxic”; in [14], “Non-Toxic”; in [15], “Non-Toxic”; in series [16], “Non-Toxic”. Moreover, in series [17], the Activity worked out at 4.44 log10CFU. In series [9], the inhibition at 32 µg/mL is 79%. In [10], the minimum inhibitory concentration (MIC) was above 32 µg/mL. Besides, the IC50 at CYP1A2 was above 10 µM; on CYP2D6, above 10 µM; on CYP3A4, above 10 µM; against CYP2C9, above 10 µM; on Cytochrome P450 2C19, above 10 µM; in series [11], 38.9 µM.
